Source: PubChem BioAssay (several laboratories)
Rad51 HR inh – blocks human Rad51 in homologous recombination | Q06609 | inhibition, % at 10 µM | AID 1385 | 200,000 compounds, 0.085% hits | hRad51 DNA strand exchange, fluorescence dequenching;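 active = inhibition above 40% at the single screening dose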;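 also: 0% = DMSO control wells and 100% = blanks with heterologous ssDNA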
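Material: hRad51 filaments on single-stranded DNA; Reagent: Donor/quencher-labelled 47-bp dsDNA substrate; Compound: 10 µM final, single point; Schedule: 37 °C 15-min filament assembly, 30-min compound preincubation, 15-min exchange; Technique: FRET fluorescence, excitation 485 nm, emission 520 nm; Benchmarks: control wells and blank wells on each plate.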
WT yeast gro inh – growth inhibition of WT yeast, mitochondrial fusion screen; mitochondrial fusion phenotypic screen, WT strain; inhibition, % at 10 µM; 190,000 compounds, 2.1% hits; in the data active = inhibition above about 58%; tested in S. cerevisiae
Calpain2 inh – inhibitors of pig calpain II; purified calpain II, fluorogenic peptide substrate, 30 min; inhibition, % at 16 µM; 220,000 compounds, 0.37% hits;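 active = inhibition above about 50%, limit read from the data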
PMI act – activators of human phosphomannose isomerase. purified human PMI, coupled resazurin fluorescence, 20 min; active compounds read high; 1 = vehicle control, 0 substrate-free wells. 190,000 compounds, 0.005% hits. P34949. activation factor at 20 µM;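 active = activation factor of 2 or more at 20 µM, relative to plate controls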
Target sequence (P34949 whole entry, looked up): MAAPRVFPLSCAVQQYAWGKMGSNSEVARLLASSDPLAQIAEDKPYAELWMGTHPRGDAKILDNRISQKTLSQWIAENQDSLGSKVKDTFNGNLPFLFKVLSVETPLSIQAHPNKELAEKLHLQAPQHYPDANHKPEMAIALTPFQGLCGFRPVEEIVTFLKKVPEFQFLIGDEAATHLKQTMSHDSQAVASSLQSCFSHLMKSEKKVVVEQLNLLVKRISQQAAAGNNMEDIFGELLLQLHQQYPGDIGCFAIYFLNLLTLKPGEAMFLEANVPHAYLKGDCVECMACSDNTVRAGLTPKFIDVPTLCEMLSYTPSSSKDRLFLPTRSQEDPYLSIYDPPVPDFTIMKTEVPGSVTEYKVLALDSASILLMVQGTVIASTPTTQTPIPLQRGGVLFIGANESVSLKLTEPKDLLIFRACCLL
L major viab – reduces viability of Leishmania major promastigotes; 200,000 compounds, 9% hits; resazurin fluorescence viability; inhibition, % at 10 µM; in the data active = inhibition above about 50%;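 also: promastigotes grown with compound for 44 hours at 28 °C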
PMI act hi M6P – activators of human phosphomannose isomerase at near-saturating mannose 6-phosphate. P34949. coupled PMI enzyme assay, resazurin fluorescence, 20 min; active compounds read high; 1 = untreated enzyme, 0 = substrate-free blank. activation factor at 20 µM. 190,000 compounds, 0.34% hits;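 active = activation factor of 2 or more at 20 µM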
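assay system = human phosphomannose isomerase with PGI, G6PDH, diaphorase coupling enzymes | quantity = 15 ng/mL PMI | incubation = enzyme reaction with compound 20 min at room temperature | medium = HEPES pH 7.4 buffer with MgCl2 and Tween-20 | compound dosing = one concentration, 20 µM, in 1% DMSO | measured by = Diaphorase-driven resazurin-to-resorufin fluorescence, excitation 544, emission 590 nm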
Numbers without * were called inactive; i = inactive; nt = not tested or not shown. An excerpt weighted towards active compounds, which were near 9.8% of everything screened.

SMILES | Rad51 HR inh | WT yeast gro inh | Calpain2 inh | PMI act | L major viab | PMI act hi M6P
CCOc1ccc(N2CC(C(=O)Nc3c(C)n(C)n(-c4ccccc4)c3=O)CC2=O)cc1 (stereo not drawn) | -7 | 4 | -6 | 1 | -5 | 0.9
Fc1cccc(-c2cc3nc4c(c(N5CCC6(CC5)OCCO6)n3n2)CCCC4)c1 | 4 | 69* | -20 | 0.9 | 37 | 0.9
Cc1nn(-c2ccccc2)c(C)c1/C=N/NC(=O)c1cc(-c2ccc(Br)s2)[nH]n1 | 4 | 45 | -10 | 0.7 | 56* | 0.7
O=C(NNc1cccc(Cl)n1)Nc1cccc(Cl)c1 | 0 | 17 | 1 | 1 | 97* | 1
Cc1ccccc1-c1nnc(SCc2ccc(F)cc2)o1 | 1 | 60* | -17 | 0.9 | -3 | 1
Cc1ccc(-c2[nH]c(=S)[nH]c(=O)c2C#N)cc1 | nt | -7 | 7 | 1.1 | -4 | 1.1
CCOc1nc2c(c(=O)n(C)c(=O)n2C)n1Cc1ccccc1Cl | 4 | -8 | -8 | 1 | 0 | 1
Cc1ccnc(N2CCN(C(=O)CSc3nc4ccccc4nc3N3CCC(C)CC3)CC2)c1 | 7 | 27 | 27 | 0.9 | 3 | 0.9
ClCC1CN(Cc2ccccc2Cl)CCO1 (stereo not drawn) | nt | 1 | -18 | 1.1 | -2 | 1.1
Cc1ccc(C(=O)Nc2cccc(C(=O)NCc3ccccc3)c2)o1 | -3 | 7 | 22 | 1 | 92* | 1
C=C(C)CNC(=S)N=Nc1c(O)[nH]c2ccc([N+](=O)[O-])cc12 | 14 | 5 | -4 | 1 | 78* | 1
COc1ccc(C(C(O)C(=O)c2c[nH]c3ccccc23)N2CCN(c3ccc(OC)cc3)CC2)cc1 (stereo not drawn) | 0 | 16 | -49 | 0.9 | 52* | 0.9
CN(CC(=O)O)c1ccc(C(F)(F)F)cc1[N+](=O)[O-] | 7 | 9 | 4 | 1.1 | -4 | 1
CCOC(=O)N1CCN(CC(O)COc2ccc(C)cc2C(C)(C)C)CC1 (stereo not drawn) | -7 | 27 | -15 | 1.2 | 98* | 1.2
O=C1CCCC/C1=N\Nc1ccc(C2CCCCC2)cc1 | 9 | nt | 13 | nt | nt | nt
O=C(Nc1cccc2nsnc12)c1cccnc1 | 9 | -4 | -25 | 0.7 | 78* | 0.6
CCN(C(=O)CN1CC(C)OC(C)C1)c1c(N)n(Cc2ccccc2)c(=O)[nH]c1=O (stereo not drawn) | 12 | 5 | 3 | 1.1 | -4 | 1
O=C1C2=C(NC(=S)NC2c2ccc(Cl)cc2)NC(c2ccc(Cl)cc2)N1c1ccc(Cl)cc1 (stereo not drawn) | 0 | 13 | -40 | 0.9 | 100* | 1
N#C/C(=C/c1cccn1-c1cccc(C(=O)O)c1)c1ccc(F)cc1 | 15 | 10 | -6 | 1 | -6 | 1
C/C(N)=C(/C#N)C(=O)COC(=O)c1oc2ccccc2c1COC(C)C | -8 | -9 | -14 | 1.2 | 15 | 1
Cc1cccc(Sc2c([N+](=O)[O-])ncn2C)c1 | -40 | 55 | 11 | 0.9 | 93* | 0.9
COc1cccc(OC)c1C1=NC(C)(C)CO1 | 3 | nt | 5 | nt | nt | nt
O=C(NCCNc1ccc([N+](=O)[O-])cc1C(F)(F)F)c1ccc(F)cc1 | 6 | 7 | 1 | 0.9 | 56* | 0.7
Cc1cc(N2CCN(C)CC2)nc2ccc(NC(=S)N3CCCCC3)cc12 | 7 | 28 | -59 | 0.8 | 33 | 0.5
O=S(=O)(c1ccc(Br)cc1)n1c(Cc2ccccc2)nc2ccccc21 | -4 | -12 | -3 | 1.1 | -2 | 1.1
SMILES | Rad51 HR inh | WT yeast gro inh | Calpain2 inh | PMI act | L major viab | PMI act hi M6P
Cc1ccc(NC(=O)C(OC(=O)c2cc(C)oc2C)c2ccccc2)cc1 (stereo not drawn) | -1 | 23 | 25 | 0.9 | 52* | 1
COc1cc(N)cc(NC(=O)c2ccncc2)c1 | 4 | -7 | 10 | 0.8 | -3 | 0.5
COc1ccc(-c2noc(CSc3nnc(CCc4ccccc4)n3-c3ccccc3)n2)cc1OC | 5 | 37 | 3 | 0.8 | 72* | 0.8
Cc1ccc(S(=O)(=O)NN2C(=O)c3ccccc3NC2c2ccccn2)cc1 (stereo not drawn) | -7 | 0 | -287 | 1 | -5 | 1
CC(C)(C)N=C1NN=C(c2cc3ccccc3o2)CS1 | 4 | 67* | 10 | 1.1 | -6 | 1.4
COc1cc(C(=S)N2CCOCC2)cc(OC)c1O | 15 | nt | -2 | nt | nt | nt
CCN1C(=O)/C(=C/c2nc3ccccc3c(=O)[nH]2)c2ccccc21 | 25 | -2 | -15 | 0.9 | 99* | 1
COc1ccc(CC(=O)N/N=C/c2ccc(-c3cccc(C(=O)O)c3)o2)cc1OC | nt | nt | -4 | nt | nt | nt
